Source: ChEMBL document CHEMBL1126696, “N-(arylalkyl)farnesylamines: new potent squalene synthetase inhibitors” (J Med Chem, 1993)

These compounds were tested against T1, Squalene synthase (Rattus norvegicus, UniProt Q02769) (assay: Inhibitory activity against squalene synthetase in rat liver microsomes).
T1 sequence (Q02769 whole entry): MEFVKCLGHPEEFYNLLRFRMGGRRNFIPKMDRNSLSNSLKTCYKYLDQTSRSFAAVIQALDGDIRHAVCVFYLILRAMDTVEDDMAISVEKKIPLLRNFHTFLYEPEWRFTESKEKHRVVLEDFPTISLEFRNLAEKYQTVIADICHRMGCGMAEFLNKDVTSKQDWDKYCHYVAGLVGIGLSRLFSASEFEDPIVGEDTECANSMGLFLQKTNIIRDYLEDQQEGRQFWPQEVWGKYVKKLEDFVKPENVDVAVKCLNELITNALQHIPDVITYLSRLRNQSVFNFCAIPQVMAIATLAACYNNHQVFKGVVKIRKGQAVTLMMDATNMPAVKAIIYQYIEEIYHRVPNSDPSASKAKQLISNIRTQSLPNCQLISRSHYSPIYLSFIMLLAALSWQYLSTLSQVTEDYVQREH
Parameters: species or system Microsome
Method in brief: (§1)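 Rat liver microsomes (about 1 mg/mL protein) were prepared in pH 7.4 phosphate buffer with EDTA and stored at -80 °C. Samples were preincubated at 37 °C under nitrogen for 5 min. Final NADPH was 1.2 mM and MgCl2 5 mM. Tritiated farnesyl pyrophosphate started a 10-min reaction at 37 °C under nitrogen. Products were counted by liquid scintillation. Reactions ran in duplicate at several concentrations across at least four independent assays. IC50 was derived by linear regression of the pooled data.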

| SMILES | IC50 [µM] |
| --- | --- |
| CC(C)CCCC(C)CCCC(C)CCNCc1cccnc1 (stereo not given) | 7 |
| CC(C)=CCC/C(C)=C/CNCc1cccnc1 | 23 |
| CCN(C/C=C(\C)CC/C=C(\C)CCC=C(C)C)C/C=C(\C)CC/C=C(\C)CCC=C(C)C | 182 |
| CC(C)=CCC/C(C)=C/CC/C(C)=C/COCc1cccnc1 | 33 |
| CC(C)=CCC/C(C)=C/CC/C(C)=C/COC/C=C(\C)CC/C=C(\C)CCC=C(C)C | 828 |
| CC(C)=CCC/C(C)=C/CCC(C)CNCc1cccnc1 (stereo not given) | 23 |
| CC(C)=CCC/C(C)=C/CC/C(C)=C/CNC/C=C(\C)CC/C=C(\C)CCC=C(C)C | 48 |

The next compounds have a lower IC50 than those just listed; values first:

| IC50 [µM] | SMILES |
| --- | --- |
| 4.9 | CCN(C/C=C(\C)CC/C=C(\C)CCC=C(C)C)Cc1cccnc1 |
| 1 | CC(C)=CCC/C(C)=C/CC/C(C)=C/CNCC(C)CC/C=C(\C)CCC=C(C)C (stereo not given) |
| 0.6 | CCNC/C=C(\C)CC/C=C(\C)CCC=C(C)C |
| 0.1 | CC(C)=CCC/C(C)=C/CC/C(C)=C/CNCc1ccccc1 |
| 0.1 | CC(C)=CCC/C(C)=C/CC/C(C)=C/CNCc1ccncc1 |
| 0.05 | CC(C)=CCC/C(C)=C/CC/C(C)=C/CNCc1cccnc1 |

Each compound was assayed against T1, Squalene synthase (assay: Tested for inhibitory activity against squalene synthetase in the presence of inorganic pyrophosphate (PPi)).
Method in brief: as §1

| IC50 [µM] | SMILES |
| --- | --- |
| 0.004 | CC(C)=CCC/C(C)=C/CC/C(C)=C/CNCc1cccnc1 |
| 0.01 | CC(C)=CCC/C(C)=C/CC/C(C)=C/CNCc1ccccc1 |
